From ChEMBL document CHEMBL3526142, “Biotransformation of a novel antimitotic agent, I-387, by mouse, rat, dog, monkey, and human liver microsomes and in vivo pharmacokinetics in mice” (Drug Metab Dispos, 2011)

Tests used:
[1] = Tmax in ICR mouse at 5 mg/kg, ip by LC-MS/MS analysis; format: ADME, organism-based; set-up: dose 5 mg/kg, route intraperitoneal; details: in vivo
Summary of the method: (§1)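 Male ICR mice (20–25 g) given the compound intraperitoneally or by gavage in 10% DMSO/PEG300. Three to four mice were sacrificed per time point and plasma collected from the vena cava. Plasma was precipitated with acetonitrile containing internal standard and analysed by LC-MS/MS. Noncompartmental analysis of mean concentration-time data: terminal t1/2 = ln2/λz; Tmax by inspection; n = 3/dose group.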

[2] = Terminal half life in ICR mouse at 15 mg/kg, ip by LC-MS/MS analysis; format: ADME, organism-based; set-up: dose 15 mg/kg, route intraperitoneal; details: in vivo, read-out: beta t1/2 (converted); summary of the method: as §1
[3] = Tmax in ICR mouse at 15 mg/kg, ip by LC-MS/MS analysis; format: ADME, organism-based; set-up: dose 15 mg/kg, route intraperitoneal; details: in vivo; summary of the method: as §1
[4] = Bioavailability in ICR mouse at 15 mg/kg, ip by LC-MS/MS analysis; format: ADME, organism-based; details: in vivo
Summary of the method: (§2)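 Male ICR mice (5–6 weeks, 20–25 g), single doses of 1, 5 or 15 mg/kg in 10% DMSO/PEG300, given iv by tail vein, ip, or orally by gavage. Three to four mice per time point, euthanized under isoflurane, blood drawn from posterior vena cava. Plasma protein precipitated with acetonitrile containing internal standard, then LC-MS/MS (MRM m/z 388.2→192). Noncompartmental analysis of mean concentration-time data, AUCinf by trapezoidal rule with extrapolation, CL = dose/AUCinf, Cmax read from the curve. F = (AUCnon-iv × dose iv)/(AUCiv × dose non-iv). n = 3 per dose group.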

[5] = Terminal half life in ICR mouse at 1 mg/kg, po via gavage by LC-MS/MS analysis; format: ADME, organism-based; set-up: dose 1 mg/kg, route oral; details: in vivo, read-out: beta t1/2 (converted); summary of the method: as §1
[6] = Cmax in ICR mouse at 1 mg/kg, po via gavage by LC-MS/MS analysis; format: ADME, organism-based; set-up: dose 1 mg/kg, route oral; details: in vivo; summary of the method: as §2
[7] = Oral bioavailability in ICR mouse at 1 mg/kg via gavage after 30 mins by LC-MS/MS analysis; format: ADME, organism-based; details: in vivo
Summary of the method: (§3)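 Male ICR mice (5–6 weeks, 20–25 g) dosed by gavage in 10% DMSO in PEG300. Three to four mice per time point were euthanized under isoflurane and blood taken from the posterior vena cava. Plasma was acetonitrile-precipitated and analysed by LC-MS/MS (MRM m/z 388.2→192). Tmax read by visual inspection. F = (AUC_oral × dose_iv)/(AUC_iv × dose_oral), with AUC_inf by trapezoidal rule; n = 3/dose group.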

[8] = Mean residence time (infinity) in ICR mouse at 5 mg/kg, po via gavage by LC-MS/MS analysis; format: ADME, organism-based; set-up: dose 5 mg/kg, route oral; details: in vivo; summary of the method: as §2
[9] = Oral bioavailability in ICR mouse at 5 mg/kg via gavage after 30 mins by LC-MS/MS analysis; format: ADME, organism-based; details: in vivo; summary of the method: as §3
[10] = Cmax in ICR mouse at 15 mg/kg, po via gavage by LC-MS/MS analysis; format: ADME, organism-based; set-up: dose 15 mg/kg, route oral; details: in vivo; summary of the method: as §2
[11] = Metabolic stability in monkey liver microsomes assessed as half life during phase 1 at 0.5 uM by LC-MS/MS analysis in presence of 3 mM NADPH and absence of UDPGA; format: ADME, Macaca mulatta; details: rhesus monkey, read-out: alphat1/2
Summary of the method: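 Pooled liver microsomes at 1 mg/ml protein with 3 mM NADPH, 0.5 μM substrate in 65 mM potassium phosphate pH 7.4, 1% methanol, 37°C. Incubations stopped at 10, 20, 30, 60 and 90 min with ice-cold acetonitrile plus internal standard, then LC-MS/MS of parent remaining relative to time 0. Half-life from a two-parameter single exponential decay fit; n = 2 to 3.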

[12] = Metabolic stability in monkey liver microsomes assessed as half life during phase 1 and 2 at 0.5 uM by LC-MS/MS analysis in presence of 3 mM NADPH and […] UDPGA; format: ADME, Macaca mulatta; details: rhesus monkey, read-out: alphat1/2
[13] = test system: Liver microsome; assay: Drug metabolism in human liver microsomes assessed as (3-(1H-indol-2-yl)phenyl)(3,4,5-trimethoxyphenyl)methanol formation at 0.5 uM after 2 hrs by LC-MS/MS analysis in presence of 3 mM NADPH; format: ADME
Summary of the method: (§4)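 Pooled liver microsomes (1 mg/ml protein) incubated with 0.5 µM substrate and 3 mM NADPH in 65 mM potassium phosphate, pH 7.4, 1% methanol, at 37°C for 2 h. Stopped with ice-cold acetonitrile containing internal standard, centrifuged. Supernatant analysed by LC-MS/MS on a C18 column, 15-min gradient, with product ion scans for metabolite identification.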

[14] = test system: Liver microsome; assay: Drug metabolism in dog liver microsomes assessed as (3-(1H-indol-2-yl)phenyl)(3,4,5-trimethoxyphenyl)methanol formation at 0.5 uM after 2 hrs by LC-MS/MS analysis in presence of 3 mM NADPH; format: ADME, Canis lupus familiaris; summary of the method: as §4
[15] = test system: Liver microsome; assay: Drug level in dog liver microsomes assessed as compound retention time treated with 0.5 uM I-387 after 2 hrs by LC-MS/MS analysis; format: ADME, Canis lupus familiaris; summary of the method: as §4
[16] = Drug level in monkey liver microsomes assessed as compound retention time treated with 0.5 uM I-387 after 2 hrs by LC-MS/MS analysis; format: ADME, Macaca mulatta; details: rhesus monkey; summary of the method: as §4
[17] = Terminal half life in ICR mouse at 1 mg/kg, iv by LC-MS/MS analysis; format: ADME, organism-based; set-up: dose 1 mg/kg, route intravenous; details: in vivo, read-out: beta t1/2 (converted)
Summary of the method: (§5)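 Tail-vein injection in male ICR mice (5–6 weeks), vehicle 10% DMSO in PEG300. Serial terminal sampling of 3–4 mice per time point, with posterior vena cava blood. Plasma was acetonitrile-precipitated and measured by LC-MS/MS. Noncompartmental analysis of mean data: t1/2 = ln2/λz, CL = dose/AUC_inf, Vd_ss = CL × MRT_inf; n = 3/dose group.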

[18] = Cmax in ICR mouse at 1 mg/kg, iv by LC-MS/MS analysis; format: ADME, organism-based; set-up: dose 1 mg/kg, route intravenous; details: in vivo; summary of the method: as §2
[19] = Clearance in ICR mouse at 1 mg/kg, iv by LC-MS/MS analysis; format: ADME, organism-based; set-up: dose 1 mg/kg, route intravenous; details: in vivo; summary of the method: as §2
[20] = Volume of distribution at steady state in ICR mouse at 1 mg/kg, iv by LC-MS/MS analysis; format: ADME, organism-based; set-up: dose 1 mg/kg, route intravenous; details: in vivo, read-out: Vdss; summary of the method: as §5
[21] = Mean residence time (infinity) in ICR mouse at 5 mg/kg, iv by LC-MS/MS analysis; format: ADME, organism-based; set-up: dose 5 mg/kg, route intravenous; details: in vivo; summary of the method: as §2
[22] = Mean residence time (infinity) in ICR mouse at 15 mg/kg, iv by LC-MS/MS analysis; format: ADME, organism-based; set-up: dose 15 mg/kg, route intravenous; details: in vivo; summary of the method: as §2
[23] = Terminal half life in ICR mouse at 1 mg/kg, ip by LC-MS/MS analysis; format: ADME, organism-based; set-up: dose 1 mg/kg, route intraperitoneal; details: in vivo, read-out: beta t1/2 (converted); summary of the method: as §1
[24] = Mean residence time (infinity) in ICR mouse at 1 mg/kg, ip by LC-MS/MS analysis; format: ADME, organism-based; set-up: dose 1 mg/kg, route intraperitoneal; details: in vivo; summary of the method: as §2
[25] = Cmax in ICR mouse at 1 mg/kg, ip by LC-MS/MS analysis; format: ADME, organism-based; set-up: dose 1 mg/kg, route intraperitoneal; details: in vivo; summary of the method: as §2
[26] = AUC (infinity) in ICR mouse at 1 mg/kg, ip by LC-MS/MS analysis; format: ADME, organism-based; set-up: time infinity, dose 1 mg/kg, route intraperitoneal; details: plasma; summary of the method: as §2
[27] = Terminal half life in ICR mouse at 5 mg/kg, ip by LC-MS/MS analysis; format: ADME, organism-based; set-up: dose 5 mg/kg, route intraperitoneal; details: in vivo, read-out: beta t1/2 (converted); summary of the method: as §1
[28] = Metabolic stability in human liver microsomes assessed as half life during phase 1 and 2 at 0.5 uM by LC-MS/MS analysis in presence of 3 mM NADPH and 5 mM UDPGA; details: read-out: alphat1/2

COc1cc(C(=O)c2cccc(-c3cc4ccccc4[nH]3)c2)cc(OC)c1OC
Tmax [1]: 5 min | half-life [2]: 8.3 h | Tmax [3]: 0.167 h | bioavailability [4]: 94% | half-life [5]: 8.7 h | Cmax [6]: 30 ng/mL | bioavailability [7]: 24% | MRT inf [8]: 8.9 h | bioavailability [9]: 13% | Cmax [10]: 260 ng/mL | half-life at 0.5 µM [11]: 0.25 h | half-life at 0.5 µM [12]: 0.183 h | Drug metabolism [13]: metabolite_detected | Drug metabolism [14]: metabolite_detected | Retention_time [15]: 11.3 min | Retention_time [16]: 11.3 min | half-life [17]: 7 h | Cmax [18]: 550 ng/mL | clearance [19]: 27 mL/min/kg | Vd [20]: 5.3 L/kg | MRT inf [21]: 3.3 h | MRT inf [22]: 8.8 h | half-life [23]: 8 h | MRT inf [24]: 6.4 h | Cmax [25]: 250 ng/mL | AUC(0-inf) [26]: 400 ng·h/mL | half-life [27]: 4.9 h | half-life at 0.5 µM [28]: 0.5 h
